Assay results taken from ChEMBL document CHEMBL1126857, “14 beta-[(p-nitrocinnamoyl)amino]morphinones, 14 beta-[(p-nitrocinnamoyl)amino]-7,8-dihydromorphinones, and their codeinone analogues: synthesis and receptor activity” (J Med Chem, 1993).
pIC50, pKd: −log10 of the molar value.

Target: not listed separately
Assay: Tested for its binding effect on [3H]- DAMGO in bovine striatal membrane at 20 nM
Format: functional, cell membranes, Bos taurus, Striatum
Method in brief: (§1)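 Bovine striatal membranes (10 mg protein) pretreated 60 min at 25 °C with or without 20 nM ligand in 50 mM Tris-HCl pH 7.5, then washed by centrifugation five times. [3H]DAMGO saturation, 0.05–6.4 nM, 60 min at 25 °C, then filtration. Nonspecific binding with 10 μM naloxone; Bradford protein. Kd/Bmax by nonlinear regression; triplicate, three experiments.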

Compound | pKd
C[C@@]12Oc3c(O)ccc4c3C13CCN(CC1CC1)C(C4)[C@]3(NC(=O)/C=C/c1ccc([N+](=O)[O-])cc1)CCC2=O (some centres not stated) | 9.09

System: not listed separately
Assay: Bmax value expressed in (f mol bound)/mg of protein
Method in brief: as §1

Compound | Bmax (fM bound (mg of protein)-1)
C[C@@]12Oc3c(O)ccc4c3C13CCN(CC1CC1)C(C4)[C@]3(NC(=O)/C=C/c1ccc([N+](=O)[O-])cc1)CCC2=O (some centres not stated) | 100

Target: Mu-type opioid receptor (Bos taurus, UniProt P79350)
Sequence (P79350 whole entry): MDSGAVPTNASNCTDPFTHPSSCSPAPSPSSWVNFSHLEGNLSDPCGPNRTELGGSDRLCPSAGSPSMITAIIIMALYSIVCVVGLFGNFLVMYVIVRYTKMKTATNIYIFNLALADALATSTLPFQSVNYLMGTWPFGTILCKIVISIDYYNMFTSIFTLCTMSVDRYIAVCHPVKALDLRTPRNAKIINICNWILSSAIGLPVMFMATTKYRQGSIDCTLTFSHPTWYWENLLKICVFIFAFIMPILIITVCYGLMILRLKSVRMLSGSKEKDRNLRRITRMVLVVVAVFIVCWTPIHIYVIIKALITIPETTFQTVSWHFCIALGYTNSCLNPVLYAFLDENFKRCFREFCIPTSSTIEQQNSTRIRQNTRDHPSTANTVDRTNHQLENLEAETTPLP
Assay: Binding affinity against mu opioid receptor from calf frontal cortex.
Method in brief: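 Calf frontal cortex membranes (10 mg wet weight), prewashed and preincubated 15 min at 37 °C, in 50 mM Tris-HCl pH 7.5 with 10 mM MgSO4 and 0.5 mM EDTA. Competition against 0.8 nM [3H]DAMGO at eight ligand concentrations, 30 min at 37 °C, in triplicate. Nonspecific binding with 1 μM naloxone. Filtration, then scintillation counting; IC50 taken.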

Compound | pIC50
O=C(/C=C/c1ccc([N+](=O)[O-])cc1)N[C@@]12CCC(=O)[C@@H]3Oc4c(O)ccc5c4[C@@]31CCN(CC1CC1)[C@@H]2C5 | 9.06
COc1ccc2c3c1O[C@@]1(C)C(=O)C=C[C@@]4(NC(=O)/C=C/c5ccc([N+](=O)[O-])cc5)C(C2)N(CC2CC2)CCC314 (some centres not stated) | 7.43
COc1ccc2c3c1O[C@@]1(C)C(=O)C=C[C@@]4(NC(=O)/C=C/c5ccc([N+](=O)[O-])cc5)C(C2)N(C)CCC314 (some centres not stated) | 7.44
C[C@@]12Oc3c(O)ccc4c3C13CCN(CC1CC1)C(C4)[C@]3(NC(=O)/C=C/c1ccc([N+](=O)[O-])cc1)C=CC2=O (some centres not stated) | 8.73
CN1CCC23c4c5ccc(O)c4O[C@@]2(C)C(=O)C=C[C@@]3(NC(=O)/C=C/c2ccc([N+](=O)[O-])cc2)C1C5 (some centres not stated) | 9.10
COc1ccc2c3c1O[C@H]1C(=O)CC[C@@]4(NC(=O)/C=C/c5ccc([N+](=O)[O-])cc5)C(C2)N(C)CCC314 (some centres not stated) | 9.36
C[C@@]12Oc3c(O)ccc4c3C13CCN(CC1CC1)C(C4)[C@]3(NC(=O)CCc1ccc([N+](=O)[O-])cc1)CCC2=O (some centres not stated) | 7.62
C[C@@]12Oc3c(O)ccc4c3C13CCN(CC1CC1)C(C4)[C@]3(NC(=O)/C=C/c1ccc([N+](=O)[O-])cc1)CCC2=O (some centres not stated) | 9.28
CN1CCC23c4c5ccc(O)c4O[C@H]2C(=O)C=C[C@@]3(NC(=O)/C=C/c2ccc([N+](=O)[O-])cc2)C1C5 (some centres not stated) | 8.84
O=C(/C=C/c1ccc([N+](=O)[O-])cc1)N[C@@]12C=CC(=O)[C@@H]3Oc4c(O)ccc5c4C31CCN(CC1CC1)C2C5 (some centres not stated) | 8.11
COc1ccc2c3c1O[C@@]1(C)C(=O)CC[C@@]4(NC(=O)/C=C/c5ccc([N+](=O)[O-])cc5)C(C2)N(CC2CC2)CCC314 (some centres not stated) | 7.49
CN1CC[C@]23c4c5ccc(O)c4O[C@H]2C(=O)CC[C@@]3(NC(=O)/C=C/c2ccc([N+](=O)[O-])cc2)[C@H]1C5 | 9.55
COc1ccc2c3c1O[C@@]1(C)C(=O)CC[C@@]4(NC(=O)/C=C/c5ccc([N+](=O)[O-])cc5)C(C2)N(C)CCC314 (some centres not stated) | 6.98
COc1ccc2c3c1O[C@H]1C(=O)C=C[C@@]4(NC(=O)/C=C/c5ccc([N+](=O)[O-])cc5)C(C2)N(C)CCC314 (some centres not stated) | 9.00
COc1ccc2c3c1O[C@H]1C(=O)C=C[C@@]4(NC(=O)/C=C/c5ccc([N+](=O)[O-])cc5)C(C2)N(CC2CC2)CCC314 (some centres not stated) | 8.84
